Data on 2 compounds can be found in ChEMBL document CHEMBL4052634, “Covalent inhibitors of LgtC: A blueprint for the discovery of non-substrate-like inhibitors for bacterial glycosyltransferases” (Bioorg Med Chem, 2017).

Calls of active or inactive are those of the source. The calls are words filed in the database; no cut-off is given here.

The subject of assay [1] is Neisseria meningitidis. Put plainly: Inhibition of Neisseria meningitidis alpha-1,4-galactosyltransferase at 0.1 to 100 uM using lactose as substrate preincubated with compoundfollowed by substrate/UDP-Gal addition measured after 20 min by malachite green dye-based assay. In outline: (§1)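 Enzyme (DTT-activated) with MnCl2 5 mM, CIP 10 U/mL, lysozyme 1 mg/mL, 0.01% Triton, 13 mM HEPES pH 7.0 and inhibitor in DMSO (10% final) pre-incubated 10 min at 30 °C before UDP-Gal (28 µM) plus lactose (2 mM) added; 20 min at 30 °C; UDP read by malachite green at 620 nm versus UDP standard curve, background-corrected; triplicate.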

Assay [2] concerns Neisseria meningitidis. Put plainly: Inhibition of Neisseria meningitidis alpha-1,4-galactosyltransferase assessed as consumption of donor UDP-Gal by measuring turnover rate at 0.1 to 100 uM using lactose as substrate in presence of UDP-Gal measured after 20 min by malachite green dye-based assay relative to total amount of UDP-Gal used. The procedure, abridged: (§2)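 No pre-incubation: DTT-activated LgtC with MnCl2 5 mM, CIP 10 U/mL, egg-white lysozyme 1 mg/mL, 0.01% Triton, 13 mM HEPES pH 7.0, lactose 2 mM, inhibitor in DMSO (10% final); started with UDP-Gal 28 µM, 20 min at 30 °C, 20-50% donor turnover. Malachite green read at 620 nm against a UDP calibration curve, background without acceptor subtracted, % of assay window; triplicate minimum; IC50 from sigmoidal fit.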

For assay [3], the system named is Neisseria meningitidis. The assay is described as follows: Inhibition of Neisseria meningitidis alpha-1,4-galactosyltransferase assessed as consumption of donor UDP-Gal by measuring turnover rate at 0.1 to 100 uM using lactose as substrate preincubated for 10 mins with UDP-Gal followed by lactose addition measured after 20 mins by malachite green dye-based assay relative to total amount of UDP-Gal used. The procedure, abridged:
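LgtC pre-incubated 10 min at 30 °C with inhibitor (DMSO, 10% final) and UDP-Gal 28 µM in 13 mM HEPES pH 7.0 with MnCl2 5 mM, CIP 10 U/mL, lysozyme 1 mg/mL, 0.01% Triton; lactose 2 mM then added, 20 min at 30 °C; malachite green absorbance at 620 nm converted via UDP calibration; triplicate.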

In assay [4] the test system is Neisseria meningitidis. The assay is described as follows: Inhibition of Neisseria meningitidis alpha-1,4-galactosyltransferase assessed as consumption of donor UDP-Gal by measuring turnover rate at 0.1 to 100 uM using lactose as substrate preincubated for 10 mins followed by substrate and UDP-Gal addition measured after 20 mins by malachite green dye-based assay relative to total UDP-Gal used. In outline:
as §1

For assay [5], the system named is Neisseria meningitidis. Put plainly: Inhibition of Neisseria meningitidis alpha-1,4-galactosyltransferase assessed as consumption of donor UDP-Gal by measuring turnover rate at 0.1 to 100 uM using lactose as substrate preincubated with lactose for 10 mins followed by UDP-Gal addition measured after 20 mins by malachite green dye-based assay relative to total UDP-Gal used. In outline: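 Pre-incubation 10 min at 30 °C of activated LgtC, inhibitor (10% DMSO final) and lactose 2 mM in 13 mM HEPES pH 7.0 with MnCl2 5 mM, CIP 10 U/mL, lysozyme 1 mg/mL, 0.01% Triton; reaction started with UDP-Gal 28 µM, 20 min at 30 °C; malachite green readout at 620 nm against UDP standards; triplicate.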

A short description of assay [6]: Inhibition of Neisseria meningitidis alpha-1,4-galactosyltransferase assessed as enzyme activity using lactose as substrate in presence of UDP-Gal measured after 20 min by malachite green dye-based assay. The procedure, abridged: as §2
The nature of assay [7]: Inhibition of Neisseria meningitidis alpha-1,4-galactosyltransferase assessed as enzyme activity using lactose as substrate preincubated for 5 mins followed by lactose and UDP-Gal addition measured after 20 mins by malachite green dye-based assay.
A short description of assay [8]: Inhibition of Neisseria meningitidis alpha-1,4-galactosyltransferase assessed as enzyme activity using lactose as substrate preincubated for 10 mins followed by lactose and UDP-Gal addition measured after 20 mins by malachite green dye-based assay. In outline: as §1
A short description of assay [9]: Inhibition of Neisseria meningitidis alpha-1,4-galactosyltransferase assessed as enzyme activity using lactose as substrate preincubated for 20 mins followed by lactose and UDP-Gal addition measured after 20 mins by malachite green dye-based assay.
Assay [10] is described as follows: Inhibition of Neisseria meningitidis alpha-1,4-galactosyltransferase assessed as enzyme activity using lactose as substrate preincubated for 30 mins followed by lactose and UDP-Gal addition measured after 20 mins by malachite green dye-based assay.
Assay [11] can be described thus: Inhibition of Neisseria meningitidis alpha-1,4-galactosyltransferase assessed as enzyme activity using lactose as substrate preincubated for 60 mins followed by lactose and UDP-Gal addition measured after 20 mins by malachite green dye-based assay.
Assay [12] can be described thus: Inhibition of Neisseria meningitidis alpha-1,4-galactosyltransferase assessed as enzyme activity using lactose as substrate preincubated for 180 mins followed by lactose and UDP-Gal addition measured after 20 mins by malachite green dye-based assay.
For the next assay, the species on record is Bos taurus. Put plainly: Inhibition of bovine beta-1,4-galactosyltransferase at 0.1 to 50 uM using UDP as substrate after 20 mins by malachite green dye-based assay.
Assay [13] can be described thus: (§3) Inhibition of Neisseria meningitidis alpha-1,4-galactosyltransferase assessed as enzyme activity using lactose as substrate preincubated for 0 to 30 mins measured after 20 mins in presence of UDP-Gal.
In assay [14] the test system is Neisseria meningitidis. The description is as §3.
The subject of assay [15] is Neisseria meningitidis. The assay is described as follows: Inhibition of Neisseria meningitidis alpha-1,4-galactosyltransferase assessed as rate constant for enzyme activity at 0.5 uM using lactose as substrate preincubated with substrate measured after 20 mins in presence of UDP-Gal. In outline:
(§4)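 Activity measured at a series of inhibitor concentrations (0.5-200 µM range overall) after pre-incubation with LgtC for 0, 5, 10, 20 and 30 min, using the pre-incubation protocols (lactose 2 mM, UDP-Gal 28 µM, 20 min at 30 °C, malachite green); % of DMSO control plotted semi-logarithmically versus pre-incubation time to give kobs; kobs versus concentration gave Ki and kinact; triplicate.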

The subject of assay [16] is Neisseria meningitidis. The assay is described as follows: Inhibition of Neisseria meningitidis alpha-1,4-galactosyltransferase assessed as rate constant for enzyme activity at 4 uM using lactose as substrate preincubated with substrate measured after 20 mins in presence of UDP-Gal. In outline:
as §4

Assay [17] relates to Neisseria meningitidis. The assay is described as follows: Inhibition of Neisseria meningitidis alpha-1,4-galactosyltransferase assessed as rate constant for enzyme activity at 10 uM using lactose as substrate preincubated with substrate measured after 20 mins in presence of UDP-Gal. The procedure, abridged:
as §4

Assay [18] relates to Neisseria meningitidis. Put plainly: Inhibition of Neisseria meningitidis alpha-1,4-galactosyltransferase assessed as rate constant for enzyme activity at 25 uM using lactose as substrate preincubated with substrate measured after 20 mins in presence of UDP-Gal. In outline: as §4
The subject of assay [19] is Neisseria meningitidis. The assay is described as follows: Inhibition of Neisseria meningitidis alpha-1,4-galactosyltransferase assessed as rate constant for enzyme activity at 50 uM using lactose as substrate preincubated with substrate measured after 20 mins in presence of UDP-Gal. The procedure, abridged:
as §4

In assay [20] the test system is Neisseria meningitidis. The assay is described as follows: Inhibition of Neisseria meningitidis alpha-1,4-galactosyltransferase assessed as consumption of donor UDP-Gal by measuring turnover rate at 0.1 to 100 uM using lactose as substrate preincubated for 5 mins followed by lactose and UDP-Gal addition measured after 20 mins by malachite green dye-based assay relative to total UDP-Gal used.

With `COc1ccc(/C=C2\C(=O)N(c3ccccc3)N=C2C(F)(F)F)cc1Br`, the inhibition result in the assay on Neisseria meningitidis [1] and in the assay filed under Bos taurus was “inactive” each time. The inhibition in the assay on Neisseria meningitidis [2] turned out to be 30%; with Neisseria meningitidis [3], 30%; in the assay on Neisseria meningitidis [4], 25%; in the assay on Neisseria meningitidis [5], 23%. Further, the IC50 in [6] is greater than 50 µM; in assay [7], 24 µM; in [8], 15.8 µM; in assay [9], 6.5 µM; in [10], 3.1 µM; in assay [11] it was 3.1 µM. Moreover, the IC50 in assay [12] was found to be 5.5 µM. The inhibition constant Ki in assay [13] was 4.4 µM. Further, in the assay with Neisseria meningitidis [14], the Kinact was found to be 0.0535 min⁻¹. The K amounted to 0.006 min⁻¹ in the assay with Neisseria meningitidis [15]; 0.023 min⁻¹ in the assay with Neisseria meningitidis [16]; 0.039 min⁻¹ with Neisseria meningitidis [17]; 0.047 min⁻¹ with Neisseria meningitidis [18]; 0.048 min⁻¹ in the assay with Neisseria meningitidis [19].
On to `O=C1/C(=C\c2cccc(OCc3ccccc3)c2)C(C(F)(F)F)=NN1c1ccccc1`, for which the inhibition result with Neisseria meningitidis [1] and in the assay filed under Bos taurus was “inactive” throughout. The inhibition with Neisseria meningitidis [2] is 29%; with Neisseria meningitidis [3], 29%; in the assay with Neisseria meningitidis [4] it was 25 to 41%; in the assay with Neisseria meningitidis [5], 23%; in the assay with Neisseria meningitidis [20], 30%. Moreover, the IC50 was greater than 100 µM in assay [6]; greater than 50 µM in assay [7]; greater than 50 µM in [8]; 38 µM in assay [9]; 17.6 µM in assay [10]; 9 µM in assay [11]. Also, in assay [12], the concentration for half-maximal inhibition (IC50) worked out at 6 µM. The inhibitory constant (Ki) in assay [13] stood at 46.3 µM. Further, in the assay on Neisseria meningitidis [14], the Kinact amounted to 0.104 min⁻¹. In addition, the K in the assay on Neisseria meningitidis [15] stood at 0.002 min⁻¹; in the assay with Neisseria meningitidis [16], 0.007 min⁻¹; with Neisseria meningitidis [17], 0.011 min⁻¹; in the assay on Neisseria meningitidis [18], 0.033 min⁻¹; in the assay on Neisseria meningitidis [19] it was 0.068 min⁻¹.

One may read the inhibition as the drop in the measured response relative to a control, in per cent. A word on the IC50: it is the concentration that gives 50% inhibition. What is called Ki is the dissociation constant of the complex between target and ligand, obtained from inhibition or displacement.
